Assay results gathered from unrelated publications.
Compare with care: the assays were run in different laboratories.
Target: Ephrin type-A receptor 1 (EPHA1, Homo sapiens, UniProt P21709)
Residues used in one study (P21709 26-976): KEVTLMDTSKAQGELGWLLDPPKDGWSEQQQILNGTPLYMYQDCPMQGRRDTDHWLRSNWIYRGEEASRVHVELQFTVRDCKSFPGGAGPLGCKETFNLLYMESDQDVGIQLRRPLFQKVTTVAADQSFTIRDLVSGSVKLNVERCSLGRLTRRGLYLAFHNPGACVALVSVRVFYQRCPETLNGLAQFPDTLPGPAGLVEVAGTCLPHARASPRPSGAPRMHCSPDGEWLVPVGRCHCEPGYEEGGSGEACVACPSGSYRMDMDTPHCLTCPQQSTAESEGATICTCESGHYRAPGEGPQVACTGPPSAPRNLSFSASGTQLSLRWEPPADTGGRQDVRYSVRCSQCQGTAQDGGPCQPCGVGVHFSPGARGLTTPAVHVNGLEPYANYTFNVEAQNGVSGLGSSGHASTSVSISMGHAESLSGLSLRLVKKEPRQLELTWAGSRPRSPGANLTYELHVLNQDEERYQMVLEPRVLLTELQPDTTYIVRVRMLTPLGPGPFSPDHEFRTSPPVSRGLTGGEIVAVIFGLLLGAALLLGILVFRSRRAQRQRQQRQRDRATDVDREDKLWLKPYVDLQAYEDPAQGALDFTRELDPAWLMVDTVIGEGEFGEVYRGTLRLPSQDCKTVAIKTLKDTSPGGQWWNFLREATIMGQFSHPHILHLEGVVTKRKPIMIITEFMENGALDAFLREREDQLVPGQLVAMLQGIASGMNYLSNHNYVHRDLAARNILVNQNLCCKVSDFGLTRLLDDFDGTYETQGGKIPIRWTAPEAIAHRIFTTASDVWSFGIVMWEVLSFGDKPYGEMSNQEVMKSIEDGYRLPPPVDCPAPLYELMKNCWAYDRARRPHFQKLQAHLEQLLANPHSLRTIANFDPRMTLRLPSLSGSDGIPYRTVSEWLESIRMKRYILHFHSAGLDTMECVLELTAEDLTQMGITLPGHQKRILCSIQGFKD

| SMILES | effect on | mode | method | tested at | measurement | result |
| --- | --- | --- | --- | --- | --- | --- |
| O=C1CCc2cc(Nc3cc(OC4CCOCC4)c([N+](=O)[O-])cc3Cl)ccc2N1 | cell-free assay | – | competition with immobilised ligand | 1 µM | remaining binding | 81% |
| O=C1Nc2ccc(Cl)cc2C1=Cc1cc(Cl)c(O)c(Cl)c1 | cell-free assay | – | – | 0.5 µM | remaining signal | 88.9% |
| COc1cccc2c(NCc3ccccc3)nc(-n3c(N)nc4ccccc43)nc12 | target engagement in cells | inhibitor | chemoproteomics | 20 mM | inhibition | -22.2% |
| CNC(=O)Nc1ccc2c(c1)[C@@]1(CC2)OC(=O)N(CC(=O)N(Cc2ccc(F)cc2)[C@@H](C)C(F)(F)F)C1=O | cell-free assay | – | competition with immobilised ligand | 1 µM | remaining binding | 100% |
| O=C(Nc1cnn(-c2csc(C(=O)NC3COC3)c2)c1)Nc1ccccc1Cl | enzyme activity | inhibitor | – | 5 µM | remaining activity | 99.1% |
| COc1cc2ncnc(Nc3ccc(Oc4ccccc4)cc3C)c2cc1OC | enzyme activity | inhibitor | – | 1 µM | inhibition | 11% |
| CC(C)(C)c1nc2c(s1)c1nc(N)ncc1c1ccc(NS(=O)(=O)c3c(F)cccc3F)c(F)c12 | enzyme activity | inhibitor | radiometric | 1 µM | remaining activity | 94% |
| Cc1sc(C(=O)NC2COC2)cc1-n1cc(NC(=O)Nc2c(F)cccc2Cl)cn1 | enzyme activity | inhibitor | – | 10 µM | remaining activity | 88.5% |
| CCS(=O)(=O)c1cc2cc(C[C@](O)(CC(C)(C)c3ccc(F)cc3C(N)=O)C(F)(F)F)[nH]c2cn1 | cell-free assay | – | competition with immobilised ligand | 1 µM | remaining binding | 100% |
| CC/C(=N\NC(=O)NCc1cccc(O)c1)c1ccc(O)c(C)c1O | enzyme activity | inhibitor | – | 0.1 µM | inhibition | -1.2% |
| Cc1ccc(C(=O)NCc2ccsc2)cc1C#Cc1cn(C(C)C)c2ncnc(N)c12 | enzyme activity | inhibitor | – | 1 µM | activity vs control | 45% |
| Cc1cc(NC(=O)c2cccc3cc(-c4cccc5[nH]nc(N)c45)ccc23)ccc1F | enzyme activity | inhibitor | – | 0.1 µM | activity vs control | 102% |
| COc1cc(Nc2c(C#N)cnc3cc(OCCCN4CCN(C)CC4)c(OC)cc23)c(Cl)cc1Cl | cell-free assay | – | – | 0.5 µM | remaining signal | 97.7% |
| Cc1ccc(Nc2nccc(N(C)c3ccc4c(C)n(C)nc4c3)n2)cc1S(N)(=O)=O | enzyme activity | inhibitor | – | 10 µM | inhibition | 85% |
| F[C@@H]1CCN(c2nccc(-c3cnn4ncccc34)n2)C1 | binding | – | – | 1 µM | remaining binding | 79% |
| COc1ccc2c(c1)O[C@H](c1ccc(OC)c(OC)c1)C[C@@H]2NC(=O)C1(c2ccc3c(c2)OC(F)(F)O3)CC1 | cell-free assay | – | competition with immobilised ligand | 1 µM | remaining binding | 88% |
| CCCOc1ccc(OC)c(F)c1C(=O)c1ccc(C(=O)N[C@@H]2CNC[C@H]2NC(=O)c2ccc3[nH]ncc3c2)cc1 | enzyme activity | inhibitor | – | 10 µM | remaining activity | 85% |
| O=C(Nc1cccnn1)N1CCC(=Cc2cccc(Oc3ccc(C(F)(F)F)cn3)c2)CC1 | cell-free assay | – | competition with immobilised ligand | 1 µM | remaining binding | 100% |
| CNC(=O)c1cc(Oc2ccc(NC(=O)Nc3ccc(Cl)c(C(F)(F)F)c3)cc2)ccn1 | enzyme activity | inhibitor | – | 10 µM | inhibition | 94% |
| COc1cc(-c2cc(-c3ccc(N4CCNCC4)cc3)cnc2C)cc(OC)c1OC | enzyme activity | inhibitor | – | 0.1 µM | inhibition | 3% |
| Nc1ncnc2occ(-c3ccc(NC(=O)Nc4cc(C(F)(F)F)ccc4F)cc3)c12 | cell-free assay | – | – | 20 µM | remaining signal | 0.5% |
| O=C(N[C@H]1CCCCC/C=C\C2C[C@@]2(C(=O)O)NC(=O)[C@@H]2C[C@@H](Oc3ccncc3)CN2C1=O)OC1CCCC1 (some centres unmarked) | cell-free assay | – | competition with immobilised ligand | 1 µM | remaining binding | 90% |
| O=C1NC(=O)c2cc(Nc3ccc(F)cc3)c(Nc3ccc(F)cc3)cc21 | cell-free assay | – | – | 0.5 µM | remaining signal | 97.4% |
| O=C(NCCCC1CCCCC1)c1ccc(CNC(=O)c2cnn(-c3ccccc3)c2C(F)(F)F)cc1 | cell-free assay | – | competition with immobilised ligand | 0.1 µM | remaining binding | 100% |
| CCN(CC)CCNC(=O)c1c(C)[nH]c(/C=C2\C(=O)Nc3ccc(F)cc32)c1C | enzyme activity | inhibitor | – | 0.3 µM | inhibition | 1% |
| COc1cc(Cl)c(C(=O)N[C@@H](CN[C@H]2CC[C@@H](N)CC2)Cc2ccc(C#N)cc2)cc1-c1ccc(CN[C@H](C)c2ccc(C)cc2)o1 | enzyme activity | inhibitor | – | 1 µM | remaining activity | 105% |
